Experimental findings from ChEMBL document CHEMBL1138791, “Acyl sulfonamide anti-proliferatives: benzene substituent structure-activity relationships for a novel class of antitumor agents” (J Med Chem, 2004) are described below.

Assay [1] relates to L1210. Briefly: Diameter of zone of inhibition for cell colony formation of L1210 leukemia cell lines at the dose of 200 ug. It is filed as functional, Mus musculus. The essentials: (§1)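 Soft agar disk diffusion: leukemia (L1210), solid tumor (HCT116, or colon H15) and normal fibroblast cells seeded in soft agar in separate 60 mm dishes. Compound applied to a filter paper disk (dose in μg/disk) set on the agar. Colony-formation inhibition zones read after 6–7 days at 37 °C. 200 zone units = 6.5 mm; 950 = total inhibition; a range marks partial colony shrinkage. n > 2 unless noted.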

In the next assay the test system is HT-29. In words: Growth inhibitory activity against human colon HT-29 cell line. It is filed as functional. The essentials:
(§2)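 Cell-line screen run at NCI by published procedures. […] The mean graph midpoint is taken across all human cancer cell lines successfully tested.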

In another assay the test system is SW-620. Briefly: Growth inhibitory activity against human colon SW620 cell line. It is filed as functional. The method in brief:
as §2

Assay [2] is described as follows: Diameter of zone of inhibition for cell colony formation of normal fibroblast at the dose of 200 ug; Range is 0-11. It is filed as functional, Homo sapiens. The essentials: as §1
The subject of assay [3] is Panel (Carcinoma cell lines). Briefly: Mean graph mid point value for cytotoxic activity against human cancer cell lines was determined. The assay is classed as functional. The method in brief:
as §2

For assay [4], the system named is HCT-116. In words: Growth inhibitory activity against human colon HCT116 cell line. The assay is classed as functional. The essentials:
as §2

In assay [5] the test system is HCT-116. In words: Diameter of zone of inhibition for cell colony formation of solid tumor HCT116 at the dose of 200 ug. It is filed as functional, Homo sapiens. The method in brief: (§3)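 HCT116, L1210 leukaemia and normal fibroblast cells were seeded in soft agar in separate 60 mm dishes. The compound was applied to a filter-paper disk laid on the agar. Colony-formation inhibition zones were read after 6–7 days at 37 °C and expressed in zone units (200 units = 6.5 mm; 950 = total inhibition; 0 = none). n > 2 unless otherwise indicated.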

The test system of another assay is NCI-H522. Briefly: Growth inhibitory activity against human lung NCI-H522 cell line. The assay is classed as functional. The essentials: as §2
The test system of a further assay is RXF 393. In words: Growth inhibitory activity against human renal RXF-393 cell line. The assay is classed as functional. The essentials: as §2
A further assay deals with HL-60. Briefly: Growth inhibitory activity against human leukemia HL-60 (TB) cell line. It is filed as functional. Set-up: unit not given here.
A further assay concerns MCF7. In words: Growth inhibitory activity against human breast MCF-7 cell line. The assay is classed as functional. The method in brief:
as §2

Assay [6] deals with Mus musculus. Briefly: Tumor growth delay of human HCT116 colorectal carcinoma in mice after intravenous administration at dose of 128 mg/kg. The assay is classed as functional. The method in brief:
(§4)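 Female nude mice were implanted with HCT116 tumour tissue from donor mice and randomized once tumours averaged 100 mm3. The sodium salt in saline (pH 7.4) was given by iv bolus on days 1–5 and 8–12. Tumour volumes were recorded twice weekly. TGD = T − C, the time to reach 500 mm3 taken from a fitted tumour-growth model.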

For assay [7], the system named is Mus musculus. In words: Tumor growth delay of human HCT116 colorectal carcinoma in mice after intravenous administration at dose of 85 mg/kg. It is filed as functional. The method in brief: as §4
Assay [8] concerns Mus musculus. Briefly: Tumor growth delay of human HCT116 colorectal carcinoma in mice after intravenous administration at dose of 64 mg/kg. It is filed as functional. The essentials: as §4
Assay [9] has as its system L1210. Briefly: Diameter of zone of inhibition for cell colony formation of leukemia L1210 at the dose of 190 ug. It is filed as functional, Mus musculus. The essentials:
as §1

The nature of assay [10]: Diameter of zone of inhibition for cell colony formation of normal fibroblast at the dose of 190 ug; Range is 0-.975. The assay is classed as functional, Homo sapiens. The essentials: as §1
The subject of assay [11] is HCT-116. Briefly: Diameter of zone of inhibition for cell colony formation of solid tumor HCT116 at the dose of 190 ug. The assay is classed as functional, Homo sapiens. The method in brief: as §1
The subject of assay [12] is L1210. Briefly: Diameter of zone of inhibition for cell colony formation of leukemia L1210 at the dose of 200 ug. It is filed as functional, Mus musculus. The essentials:
as §1

The nature of assay [13]: Diameter of zone of inhibition for cell colony formation of normal fibroblast at the dose of 200 ug; Range is 0-4.875. The assay is classed as functional, Homo sapiens. The essentials:
as §1

Assay [14] has as its system Mus musculus. Briefly: Tumor growth delay of human HCT116 colorectal carcinoma in mice after intravenous administration at dose of 63 mg/kg. The assay is classed as functional. The method in brief:
as §4

Assay [15] concerns L1210. Briefly: Diameter of zone of inhibition for cell colony formation of leukemia L1210 at the dose of 210 ug. The assay is classed as functional, Mus musculus. The method in brief:
as §1

A short description of assay [16]: Diameter of zone of inhibition for cell colony formation of solid tumor H15 at the dose of 210 ug. The assay is classed as functional, Homo sapiens. The method in brief:
as §1

Assay [17] can be described thus: Diameter of zone of inhibition for cell colony formation of normal fibroblast at the dose of 210 ug; Range is 0-11.375. The assay is classed as functional, Homo sapiens. The essentials:
as §1

Assay [18] concerns Mus musculus. Briefly: Tumor growth delay of human HCT116 colorectal carcinoma in mice after intravenous administration at dose of 32 mg/kg. It is filed as functional. The method in brief:
as §4

The nature of assay [19]: Diameter of zone of inhibition for cell colony formation of normal fibroblast at the dose of 210 ug; Range is 0-2.6. The assay is classed as functional, Homo sapiens. The essentials: as §1
Assay [20] relates to HCT-116. Briefly: Diameter of zone of inhibition for cell colony formation of solid tumor HCT116 at the dose of 210 ug. It is filed as functional, Homo sapiens. The essentials: as §3
Assay [21] in a line: Diameter of zone of inhibition for cell colony formation of normal fibroblast at the dose of 190 ug; Range is 0-2.275. The assay is classed as functional, Homo sapiens. The method in brief:
as §1

With `O=C(NS(=O)(=O)c1ccc(Cl)cc1)c1ccc(Cl)cc1Cl`, the figures for the Inhibition (with L1210 [1]; in [2]; in the assay on HCT-116 [5]) were 6.5 mm, 11 mm and 19.5 mm, respectively. The GI50 in the assay with HT-29 is 54.8 µM; with SW-620 it was 39.6 µM; in the assay with HCT-116 [4], 5.3 µM; in the assay with NCI-H522, 8.6 µM; in the assay on RXF 393, 11 µM; in the assay on HL-60, 34.7. For the same compound, in the assay with MCF7, the GI50 was found to be 1.5 µM. This compound gave an MGM in assay [3] of 26.3.
With `O=C(NS(=O)(=O)c1ccccc1)c1ccc(Cl)cc1Cl`, the values for the Growth delay in the assay with Mus musculus [6], with Mus musculus [7] and in the assay on Mus musculus [8] were 22 days, 15 days and 14 days, respectively. Also, the GI50 with HT-29 was found to be 52 µM; in the assay on SW-620 it was 8.6 µM; with HCT-116 [4] it was 5.4 µM; in the assay with NCI-H522, 18.7 µM; with RXF 393, 4.3 µM; in the assay with HL-60 it was 32.9. In the assay with MCF7, this compound returned a GI50 of 18.9 µM. Besides, the MGM in assay [3] is reported as 33.1.
As for `O=C(NS(=O)(=O)c1ccc(Cl)cc1)c1cccc(Br)c1`, the results for the Inhibition (in the assay with L1210 [9]; in assay [10]; with HCT-116 [11]) were 6.82 mm, 0.97 mm and 10.4 mm, respectively.
For the compound `O=C(NS(=O)(=O)c1ccc(Cl)cc1)c1ccc(Cl)c(Cl)c1`, the Inhibition amounted to 13 mm in the assay with HCT-116 [5], 6.5 mm in the assay on L1210 [12] and 4.87 mm in [13].
As for `O=C(NS(=O)(=O)c1ccc(Cl)cc1)c1ccc(Br)cc1Cl`, the Growth delay is 23 days in the assay on Mus musculus [14] and 12 days in the assay on Mus musculus [18]. The Inhibition came to 6.5 mm with L1210 [15], 14.95 mm in [16] and 11.37 mm in assay [17].
As for `O=C(NS(=O)(=O)c1ccc(Cl)cc1)c1cc(Cl)cc(Cl)c1`, the Inhibition in the assay on L1210 [15] is 4.87 mm; in [19], 2.6 mm; with HCT-116 [20] it was 10.72 mm.
For the compound `O=C(NS(=O)(=O)c1ccc(Cl)cc1)c1ccc(Cl)cc1`, the values for the Inhibition (in the assay with L1210 [9]; in assay [21]; in the assay on HCT-116 [11]) were 5.85 mm, 2.27 mm and 10.72 mm, respectively.
